According to ChEMBL document CHEMBL4689842, “EUbOPEN Chemogenomics Library wave 1” (2021):

Test system: HEK-293T
Test: Multiplex assay against HEK293T;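 on Population Tubulin-Different-Phenotype (%): share of the cells with healthy nuclei that show this phenotype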
Format: toxicity, cell-based
Details: human
How it was run: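 Tubulin, mitochondrial-mass and membrane-permeability phenotypes are per cents of healthy-nucleus cells. Cells were gated by CellPathfinder machine learning into Hoechst high-intensity objects or normal cells, normal cells into healthy, pyknosed or fragmented nuclei, and pyknosed cells into mitotic or apoptotic. Before that, live cells stained at seeding with Hoechst33342, BioTracker Green Microtubule Cytoskeleton Dye, MitoTracker Red and Annexin V Alexa Fluor 680 were imaged on a CQ1 microscope at 37°C and 5% CO2 after compound addition.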

[1] = 12 h, 1 µM, compound concentration 1 uM, replicate 1
[2] = 12 h, 1 µM, compound concentration 1 uM, replicate 2
[3] = 12 h, 10 µM, compound concentration 10 uM, replicate 1
[4] = 12 h, 10 µM, compound concentration 10 uM, replicate 2
[5] = 24 h, 1 µM, compound concentration 1 uM, replicate 1
[6] = 24 h, 1 µM, compound concentration 1 uM, replicate 2
[7] = 24 h, 10 µM, compound concentration 10 uM, replicate 1
[8] = 24 h, 10 µM, compound concentration 10 uM, replicate 2
[9] = 48 h, 1 µM, compound concentration 1 uM, replicate 1
[10] = 48 h, 1 µM, compound concentration 1 uM, replicate 2
[11] = 48 h, 10 µM, compound concentration 10 uM, replicate 1
[12] = 48 h, 10 µM, compound concentration 10 uM, replicate 2

COc1cccc([C@@H](C)NCCCc2ccccc2Cl)c1.Cl [TECALCET HYDROCHLORIDE]
Population Apoptotic (%) [1]: 45%
Population Fragmented Nuclei (%) [1]: 9%
Population Healthy Nuclei (%) [1]: 46%
Population Hoechst High Intensity Objects (%) [1]: 11%
Population Membrane Permeable-Phenotype (%) [1]: 2%
Population Mitochondria Different-Phenotype (%) [1]: 83%
Population Mitotic Cells (%) [1]: 54%
Population Normal (%) [1]: 88%
Population Pyknosed Nuclei (%) [1]: 44%
Population Tubulin-Different-Phenotype (%) [1]: 57%
Total Cell Count [1]: 333
Population Apoptotic (%) [2]: 16%
Population Fragmented Nuclei (%) [2]: 3%
Population Healthy Nuclei (%) [2]: 29%
Population Hoechst High Intensity Objects (%) [2]: 3%
Population Membrane Permeable-Phenotype (%) [2]: 11%
Population Mitochondria Different-Phenotype (%) [2]: 45%
Population Mitotic Cells (%) [2]: 83%
Population Normal (%) [2]: 96%
Population Pyknosed Nuclei (%) [2]: 67%
Population Tubulin-Different-Phenotype (%) [2]: 41%
Total Cell Count [2]: 188
Population Apoptotic (%) [3]: 80%
Population Fragmented Nuclei (%) [3]: 9%
Population Healthy Nuclei (%) [3]: 29%
Population Hoechst High Intensity Objects (%) [3]: 12%
Population Membrane Permeable-Phenotype (%) [3]: 2%
Population Mitochondria Different-Phenotype (%) [3]: 100%
Population Mitotic Cells (%) [3]: 19%
Population Normal (%) [3]: 87%
Population Pyknosed Nuclei (%) [3]: 60%
Population Tubulin-Different-Phenotype (%) [3]: 93%
Total Cell Count [3]: 290
Population Apoptotic (%) [4]: 59%
Population Fragmented Nuclei (%) [4]: 3%
Population Healthy Nuclei (%) [4]: 22%
Population Hoechst High Intensity Objects (%) [4]: 4%
Population Membrane Permeable-Phenotype (%) [4]: 4%
Population Mitochondria Different-Phenotype (%) [4]: 95%
Population Mitotic Cells (%) [4]: 40%
Population Normal (%) [4]: 95%
Population Pyknosed Nuclei (%) [4]: 74%
Population Tubulin-Different-Phenotype (%) [4]: 95%
Total Cell Count [4]: 222
Population Apoptotic (%) [5]: 36%
Population Fragmented Nuclei (%) [5]: 8%
Population Healthy Nuclei (%) [5]: 64%
Population Hoechst High Intensity Objects (%) [5]: 9%
Population Membrane Permeable-Phenotype (%) [5]: 2%
Population Mitochondria Different-Phenotype (%) [5]: 73%
Population Mitotic Cells (%) [5]: 63%
Population Normal (%) [5]: 90%
Population Pyknosed Nuclei (%) [5]: 26%
Population Tubulin-Different-Phenotype (%) [5]: 52%
Total Cell Count [5]: 417
Population Apoptotic (%) [6]: 27%
Population Fragmented Nuclei (%) [6]: 3%
Population Healthy Nuclei (%) [6]: 50%
Population Hoechst High Intensity Objects (%) [6]: 2%
Population Membrane Permeable-Phenotype (%) [6]: 10%
Population Mitochondria Different-Phenotype (%) [6]: 25%
Population Mitotic Cells (%) [6]: 72%
Population Normal (%) [6]: 97%
Population Pyknosed Nuclei (%) [6]: 46%
Population Tubulin-Different-Phenotype (%) [6]: 44%
Total Cell Count [6]: 217
Population Apoptotic (%) [7]: 74%
Population Fragmented Nuclei (%) [7]: 11%
Population Healthy Nuclei (%) [7]: 36%
Population Hoechst High Intensity Objects (%) [7]: 9%
Population Membrane Permeable-Phenotype (%) [7]: 0%
Population Mitotic Cells (%) [7]: 25%
Population Normal (%) [7]: 90%
Population Pyknosed Nuclei (%) [7]: 51%
Total Cell Count [7]: 307
Population Apoptotic (%) [8]: 63%
Population Fragmented Nuclei (%) [8]: 4%
Population Healthy Nuclei (%) [8]: 41%
Population Hoechst High Intensity Objects (%) [8]: 5%
Population Membrane Permeable-Phenotype (%) [8]: 1%
Population Mitochondria Different-Phenotype (%) [8]: 100%
Population Mitotic Cells (%) [8]: 36%
Population Normal (%) [8]: 94%
Population Pyknosed Nuclei (%) [8]: 53%
Population Tubulin-Different-Phenotype (%) [8]: 97%
Total Cell Count [8]: 233
Population Apoptotic (%) [9]: 20%
Population Fragmented Nuclei (%) [9]: 6%
Population Healthy Nuclei (%) [9]: 81%
Population Hoechst High Intensity Objects (%) [9]: 5%
Population Membrane Permeable-Phenotype (%) [9]: 2%
Population Mitochondria Different-Phenotype (%) [9]: 22%
Population Mitotic Cells (%) [9]: 79%
Population Normal (%) [9]: 94%
Population Pyknosed Nuclei (%) [9]: 11%
Population Tubulin-Different-Phenotype (%) [9]: 23%
Total Cell Count [9]: 698
Population Apoptotic (%) [10]: 23%
Population Fragmented Nuclei (%) [10]: 7%
Population Healthy Nuclei (%) [10]: 76%
Population Hoechst High Intensity Objects (%) [10]: 3%
Population Membrane Permeable-Phenotype (%) [10]: 8%
Population Mitochondria Different-Phenotype (%) [10]: 15%
Population Mitotic Cells (%) [10]: 76%
Population Normal (%) [10]: 96%
Population Pyknosed Nuclei (%) [10]: 16%
Population Tubulin-Different-Phenotype (%) [10]: 49%
Total Cell Count [10]: 383
Population Apoptotic (%) [11]: 73%
Population Fragmented Nuclei (%) [11]: 15%
Population Healthy Nuclei (%) [11]: 55%
Population Hoechst High Intensity Objects (%) [11]: 10%
Population Membrane Permeable-Phenotype (%) [11]: 1%
Population Mitochondria Different-Phenotype (%) [11]: 94%
Population Mitotic Cells (%) [11]: 26%
Population Normal (%) [11]: 89%
Population Pyknosed Nuclei (%) [11]: 29%
Population Tubulin-Different-Phenotype (%) [11]: 89%
Total Cell Count [11]: 355
Population Apoptotic (%) [12]: 58%
Population Fragmented Nuclei (%) [12]: 4%
Population Healthy Nuclei (%) [12]: 62%
Population Hoechst High Intensity Objects (%) [12]: 2%
Population Membrane Permeable-Phenotype (%) [12]: 0%
Population Mitochondria Different-Phenotype (%) [12]: 93%
Population Mitotic Cells (%) [12]: 41%
Population Normal (%) [12]: 97%
Population Pyknosed Nuclei (%) [12]: 33%
Population Tubulin-Different-Phenotype (%) [12]: 96%
Total Cell Count [12]: 265

Cl.N#Cc1ccc2[nH]cc(CCCCN3CCN(c4ccc5oc(C(N)=O)cc5c4)CC3)c2c1 [VILAZODONE HYDROCHLORIDE]
Population Apoptotic (%) [1]: 53%
Population Healthy Nuclei (%) [1]: 49%
Population Hoechst High Intensity Objects (%) [1]: 9%
Population Membrane Permeable-Phenotype (%) [1]: 1%
Population Mitochondria Different-Phenotype (%) [1]: 93%
Population Mitotic Cells (%) [1]: 46%
Population Normal (%) [1]: 90%
Population Pyknosed Nuclei (%) [1]: 44%
Population Tubulin-Different-Phenotype (%) [1]: 78%
Total Cell Count [1]: 364
Population Apoptotic (%) [2]: 20%
Population Fragmented Nuclei (%) [2]: 6%
Population Healthy Nuclei (%) [2]: 32%
Population Hoechst High Intensity Objects (%) [2]: 3%
Population Membrane Permeable-Phenotype (%) [2]: 6%
Population Mitochondria Different-Phenotype (%) [2]: 67%
Population Mitotic Cells (%) [2]: 79%
Population Normal (%) [2]: 96%
Population Pyknosed Nuclei (%) [2]: 61%
Population Tubulin-Different-Phenotype (%) [2]: 69%
Total Cell Count [2]: 138
Population Apoptotic (%) [3]: 93%
Population Healthy Nuclei (%) [3]: 8%
Population Hoechst High Intensity Objects (%) [3]: 25%
Population Membrane Permeable-Phenotype (%) [3]: 0%
Population Mitochondria Different-Phenotype (%) [3]: 100%
Population Mitotic Cells (%) [3]: 6%
Population Normal (%) [3]: 74%
Population Pyknosed Nuclei (%) [3]: 78%
Population Tubulin-Different-Phenotype (%) [3]: 92%
Total Cell Count [3]: 198
Population Apoptotic (%) [4]: 82%
Population Fragmented Nuclei (%) [4]: 12%
Population Healthy Nuclei (%) [4]: 16%
Population Hoechst High Intensity Objects (%) [4]: 23%
Population Membrane Permeable-Phenotype (%) [4]: 23%
Population Mitochondria Different-Phenotype (%) [4]: 84%
Population Mitotic Cells (%) [4]: 17%
Population Normal (%) [4]: 76%
Population Pyknosed Nuclei (%) [4]: 70%
Population Tubulin-Different-Phenotype (%) [4]: 96%
Total Cell Count [4]: 199
Population Apoptotic (%) [5]: 52%
Population Fragmented Nuclei (%) [5]: 6%
Population Healthy Nuclei (%) [5]: 58%
Population Hoechst High Intensity Objects (%) [5]: 6%
Population Membrane Permeable-Phenotype (%) [5]: 3%
Population Mitochondria Different-Phenotype (%) [5]: 87%
Population Mitotic Cells (%) [5]: 47%
Population Normal (%) [5]: 93%
Population Pyknosed Nuclei (%) [5]: 34%
Population Tubulin-Different-Phenotype (%) [5]: 71%
Total Cell Count [5]: 412
Population Apoptotic (%) [6]: 32%
Population Fragmented Nuclei (%) [6]: 5%
Population Healthy Nuclei (%) [6]: 43%
Population Hoechst High Intensity Objects (%) [6]: 5%
Population Membrane Permeable-Phenotype (%) [6]: 2%
Population Mitochondria Different-Phenotype (%) [6]: 60%
Population Mitotic Cells (%) [6]: 67%
Population Normal (%) [6]: 94%
Population Pyknosed Nuclei (%) [6]: 50%
Population Tubulin-Different-Phenotype (%) [6]: 58%
Total Cell Count [6]: 165
Population Apoptotic (%) [7]: 98%
Population Fragmented Nuclei (%) [7]: 19%
Population Healthy Nuclei (%) [7]: 5%
Population Hoechst High Intensity Objects (%) [7]: 21%
Population Membrane Permeable-Phenotype (%) [7]: 0%
Population Mitochondria Different-Phenotype (%) [7]: 100%
Population Mitotic Cells (%) [7]: 1%
Population Normal (%) [7]: 78%
Population Pyknosed Nuclei (%) [7]: 74%
Population Tubulin-Different-Phenotype (%) [7]: 100%
Total Cell Count [7]: 215
Population Apoptotic (%) [8]: 92%
Population Fragmented Nuclei (%) [8]: 10%
Population Healthy Nuclei (%) [8]: 12%
Population Hoechst High Intensity Objects (%) [8]: 25%
Population Membrane Permeable-Phenotype (%) [8]: 11%
Population Mitochondria Different-Phenotype (%) [8]: 94%
Population Mitotic Cells (%) [8]: 7%
Population Normal (%) [8]: 74%
Population Pyknosed Nuclei (%) [8]: 76%
Population Tubulin-Different-Phenotype (%) [8]: 94%
Total Cell Count [8]: 186
Population Apoptotic (%) [9]: 32%
Population Healthy Nuclei (%) [9]: 75%
Population Hoechst High Intensity Objects (%) [9]: 7%
Population Membrane Permeable-Phenotype (%) [9]: 2%
Population Mitochondria Different-Phenotype (%) [9]: 51%
Population Mitotic Cells (%) [9]: 67%
Population Normal (%) [9]: 92%
Population Pyknosed Nuclei (%) [9]: 15%
Population Tubulin-Different-Phenotype (%) [9]: 57%
Total Cell Count [9]: 639
Population Apoptotic (%) [10]: 33%
Population Fragmented Nuclei (%) [10]: 9%
Population Healthy Nuclei (%) [10]: 68%
Population Hoechst High Intensity Objects (%) [10]: 4%
Population Membrane Permeable-Phenotype (%) [10]: 6%
Population Mitochondria Different-Phenotype (%) [10]: 32%
Population Mitotic Cells (%) [10]: 66%
Population Normal (%) [10]: 95%
Population Pyknosed Nuclei (%) [10]: 22%
Population Tubulin-Different-Phenotype (%) [10]: 51%
Total Cell Count [10]: 263
Population Apoptotic (%) [11]: 94%
Population Fragmented Nuclei (%) [11]: 27%
Population Healthy Nuclei (%) [11]: 0%
Population Hoechst High Intensity Objects (%) [11]: 16%
Population Membrane Permeable-Phenotype (%) [11]: 0%
Population Mitochondria Different-Phenotype (%) [11]: 100%
Population Mitotic Cells (%) [11]: 5%
Population Normal (%) [11]: 83%
Population Pyknosed Nuclei (%) [11]: 72%
Population Tubulin-Different-Phenotype (%) [11]: 0%
Total Cell Count [11]: 248
Population Apoptotic (%) [12]: 95%
Population Fragmented Nuclei (%) [12]: 13%
Population Healthy Nuclei (%) [12]: 12%
Population Hoechst High Intensity Objects (%) [12]: 30%
Population Membrane Permeable-Phenotype (%) [12]: 17%
Population Mitochondria Different-Phenotype (%) [12]: 88%
Population Mitotic Cells (%) [12]: 4%
Population Normal (%) [12]: 69%
Population Pyknosed Nuclei (%) [12]: 73%
Population Tubulin-Different-Phenotype (%) [12]: 94%
Total Cell Count [12]: 191
